# According to ChEMBL document CHEMBL1121405, “Antihypertensive indole derivatives of phenoxypropanolamines with beta-adrenergic receptor antagonist and vasodilating activity” (1980):
# Biological target: T1, Adrenergic receptor beta (Rattus norvegicus) (UniProt P18090+P10608+P26255)
# Experiment: Beta-adrenergic receptor blockade activity in conscious normotensive rats at a dose of 0.5 mg/kg
# Assay type: functional, organism-based
# Set-up: dose 0.5 mg/kg
# Settings: not given
row,inhibition [%],Structure (SMILES)
1,79,Cc1cccc(OCC(O)CNC(C)(C)Cc2c[nH]c3ccccc23)c1C (configuration not stated)
2,58,CC(C)(Cc1c[nH]c2ccccc12)NCC(O)COc1ccccc1F (configuration not stated)

# Species: Rattus norvegicus
# Experiment: Intrinsic sympathomimetic action in reserpinized rats
# Assay type: functional
# Settings: not given
# How it was run: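 Reserpinized rats given 0.3 mg/kg iv. Read-out is increase in heart rate (bpm), mean ± SEM, n = 3-6.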
row,Structure (SMILES),Activity [beats min-1]
1,CC(C)NCC(O)COc1cccc2[nH]ccc12 (configuration not stated) [PINDOLOL],120
2,CC(C)(Cc1c[nH]c2ccccc12)NCC(O)COc1ccccc1C(F)(F)F (configuration not stated),88
3,CC(C)(Cc1c[nH]c2ccccc12)NCC(O)COc1ccccc1C(N)=O (configuration not stated),74
4,CC(C)(Cc1c[nH]c2ccccc12)NCC(O)COc1ccccc1 (configuration not stated),141
5,CC(C)(Cc1c[nH]c2ccccc12)NCC(O)COc1ccccc1[N+](=O)[O-] (configuration not stated),106
6,Cc1ccccc1OCC(O)CNC(C)(C)Cc1c[nH]c2ccccc12 (configuration not stated),100
7,CC(C)(Cc1c[nH]c2ccccc12)NCC(O)COc1ccccc1C#N (configuration not stated) [BUCINDOLOL],77
8,CCC(C)c1ccccc1OCC(O)CNC(C)(C)Cc1c[nH]c2ccccc12 (configuration not stated),-8
9,CC(C)(Cc1c[nH]c2ccccc12)NCC(O)COc1ccccc1N (configuration not stated),105

# Test system: Rattus norvegicus
# Experiment: Antihypertensive activity in spontaneously hypertensive rats after peroral administration
# Assay type: functional
# Settings: not given
# How it was run: (§1)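 SHR, 3-day test. After about 20 min prewarming at 37 °C, indirect systolic pressure by tail cuff at 0 (control), 22, 24, 26 and 46 h. Oral dosing at 0 and 22 h, at 100 mg/kg unless footnoted otherwise. Groups of five rats; maximum mean fall from the control reading is rated in bands (<25, 25-34, 35-44, ≥45 mmHg).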
row,Structure (SMILES),Actvity [mmHg]
1,CC(C)(Cc1c[nH]c2ccccc12)NCC(O)COc1ccccc1C(F)(F)F (configuration not stated),44
2,CC(C)(Cc1c[nH]c2ccccc12)NCC(O)COc1ccccc1C(N)=O (configuration not stated),44
3,Cc1cc(S(C)(=O)=O)ccc1OCC(O)CNC(C)(C)Cc1c[nH]c2ccccc12 (configuration not stated),<25
4,CC(C)(Cc1c[nH]c2ccccc12)NCC(O)COc1ccccc1 (configuration not stated),<25
5,CC(C)(Cc1c[nH]c2ccccc12)NCC(O)COc1ccccc1[N+](=O)[O-] (configuration not stated),<25
6,CC(C)NCC(O)COc1cccc2ccccc12 (configuration not stated) [PROPRANOLOL],<25
7,Cc1ccccc1OCC(O)CNC(C)(C)Cc1c[nH]c2ccccc12 (configuration not stated),34
8,CC(C)(Cc1c[nH]c2ccccc12)NCC(O)COc1ccccc1C#N (configuration not stated) [BUCINDOLOL],45
9,Cc1ccc(OCC(O)CNC(C)(C)Cc2c[nH]c3ccccc23)c(C)c1 (configuration not stated),34
10,CC(C)(Cc1c[nH]c2ccccc12)NCC(O)COc1ccccc1C1CCCCC1 (configuration not stated),<25
11,CC(C)(Cc1c[nH]c2ccccc12)NCC(O)COc1ccccc1N (configuration not stated),44

# Test system: Rattus norvegicus
# Experiment: Vasodilator activity in ganglion blocked rats. Values denote percent change in mean arterial blood pressure 30 minutes after dosing rats at 3 mg/kg intravenously
# Assay type: functional
# Settings: route intravenous
# How it was run: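 Male Wistar rats (275-450 g), urethane 800 mg/kg plus chloralose 60 mg/kg ip, then chlorisondamine 2.5 mg/kg ip for ganglion block. Angiotensin II infused iv at 0.25 or 0.35 μg/min to a new steady pressure. Drug given iv over 3 min; femoral mean arterial pressure recorded at 30 min as % change ± SEM.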
row,Structure (SMILES),Delta MAP [%]
1,CC(C)NCC(O)COc1cccc2[nH]ccc12 (configuration not stated) [PINDOLOL],-32
2,CC(C)(Cc1c[nH]c2ccccc12)NCC(O)COc1ccccc1C(F)(F)F (configuration not stated),-34
3,CC(C)(Cc1c[nH]c2ccccc12)NCC(O)COc1ccccc1C(N)=O (configuration not stated),-25
4,Cc1cc(S(C)(=O)=O)ccc1OCC(O)CNC(C)(C)Cc1c[nH]c2ccccc12 (configuration not stated),-8
5,Cc1cccc(C)c1OCC(O)CNC(C)(C)Cc1c[nH]c2ccccc12 (configuration not stated),-4
6,CC(C)(Cc1c[nH]c2ccccc12)NCC(O)COc1ccccc1 (configuration not stated),-26
7,CC(C)(Cc1c[nH]c2ccccc12)NCC(O)COc1ccccc1[N+](=O)[O-] (configuration not stated),-38
8,Cc1ccccc1OCC(O)CNC(C)(C)Cc1c[nH]c2ccccc12 (configuration not stated),-18
9,CC(C)(Cc1c[nH]c2ccccc12)NCC(O)COc1ccccc1-c1ccccc1 (configuration not stated),12
10,CC(C)(Cc1c[nH]c2ccccc12)NCC(O)COc1ccccc1C#N (configuration not stated) [BUCINDOLOL],-26
11,Cc1ccc(OCC(O)CNC(C)(C)Cc2c[nH]c3ccccc23)c(C)c1 (configuration not stated),13
12,CSc1ccccc1OCC(O)CNC(C)(C)Cc1c[nH]c2ccccc12 (configuration not stated),-29
13,CCC(C)c1ccccc1OCC(O)CNC(C)(C)Cc1c[nH]c2ccccc12 (configuration not stated),22
14,CC(C)(Cc1c[nH]c2ccccc12)NCC(O)COc1ccccc1C1CCCCC1 (configuration not stated),18
15,Cc1cc(Cl)ccc1OCC(O)CNC(C)(C)Cc1c[nH]c2ccccc12 (configuration not stated),11
16,Cc1cccc(OCC(O)CNC(C)(C)Cc2c[nH]c3ccccc23)c1C (configuration not stated),8
17,CC(C)(Cc1c[nH]c2ccccc12)NCC(O)COc1ccccc1N (configuration not stated),-11
18,CC(C)(Cc1c[nH]c2ccccc12)NCC(O)COc1ccccc1F (configuration not stated),-33

# Test system: Rattus norvegicus
# Experiment: The compound was tested for antihypertensive activity in spontaneously hypertensive rats after peroral administration, dosed at 30 mg/kg
# Assay type: functional
# Settings: route oral
# How it was run: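 Conscious spontaneously hypertensive rats, groups of five per compound. Given orally at 0 and 22 h. Before tail-cuff readings, rats were prewarmed to 37 °C for about 20 min. Indirect systolic pressure was read at 0 (control), 22, 24, 26 and 46 h. Activity was scored from the maximum mean fall from control: under 25 mmHg (±), 25-34 (+), 35-44 (++), 45 mmHg and over (+++).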
row,Structure (SMILES),Actvity [mmHg]
1,CC(C)NCC(O)COc1cccc2[nH]ccc12 (configuration not stated) [PINDOLOL],<25

# Test system: Rattus norvegicus
# Experiment: The compound was tested for antihypertensive activity in spontaneously hypertensive rats after peroral administration, Activity value is <25 mmHg
# Assay type: functional
# Settings: not given
# How it was run: as §1
row,Structure (SMILES),Actvity [mmHg]
1,CC(C)(Cc1c[nH]c2ccccc12)NCC(O)COc1ccccc1F (configuration not stated),<25

# Test system: Rattus norvegicus
# Experiment: Antihypertensive activity in spontaneously hypertensive rats after peroral administration,
# Assay type: functional
# Settings: not given
# How it was run: as §1
row,Structure (SMILES),Actvity [mmHg]
1,Cc1cccc(C)c1OCC(O)CNC(C)(C)Cc1c[nH]c2ccccc12 (configuration not stated),<25
2,CC(C)(Cc1c[nH]c2ccccc12)NCC(O)COc1ccccc1-c1ccccc1 (configuration not stated),<25
3,CCC(C)c1ccccc1OCC(O)CNC(C)(C)Cc1c[nH]c2ccccc12 (configuration not stated),<25

# Test system: Rattus norvegicus
# Experiment: The compound was tested for antihypertensive activity in spontaneously hypertensive rats after peroral administration. Activity value is 35-44 mmHg
# Assay type: functional
# Settings: not given
# How it was run: as §1
row,Structure (SMILES),Actvity [mmHg]
1,Cc1cccc(OCC(O)CNC(C)(C)Cc2c[nH]c3ccccc23)c1C (configuration not stated),44

# Biological target: T1, Adrenergic receptor beta (Rattus norvegicus)
# Experiment: The compound was tested for beta-adrenergic receptor blockade activity in conscious normotensive rats at a dose of 2 mg/kg
# Assay type: functional, organism-based
# Set-up: dose 2 mg/kg
# Settings: not given
row,inhibition [%],Structure (SMILES)
1,71,CC(C)(Cc1c[nH]c2ccccc12)NCC(O)COc1ccccc1C#N (configuration not stated) [BUCINDOLOL]
